Bioassay records from PubChem BioAssay.
PAX8 reporter: PAX8 transcriptional activity inhibition | RMG-I TPO-luciferase reporter, SteadyGlo, 24 h | inhibition, % at 12.6 µM | 1.2% of 360,000 active | AID 652154;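 active = mean replicate inhibition at least 60% with every replicate also reaching 60%; inconclusive = only one of the two criteria is met; inactive = mean below 60% and not all replicates reaching 60%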;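 also: luciferase light reporting Pax8 driven TPO promoter activity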
F508del corr: CFTR F508del correction in bronchial cells. CFBE cells, YFP halide quenching; stimulated with forskolin plus potentiator P3; % fluorescence drop versus neutral controls. activity (quench increase), % at 7.58 µM. 0.36% of 350,000 active. AID 720511;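 active = mean added fluorescence quench of at least 8% versus neutral control, with both replicates also reaching 8%; inconclusive = only one of the mean or replicate conditions met; inactive = mean below 8% and not both replicates reaching 8%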;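 also: cells transiently co-express mutant CFTR-F508del with the halide-sensitive YFP; corrector assay measuring rescue of mutant channel to the surface after 24 h compound exposure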
PGC1a acetyl inh: modulators of PGC1a acetylation; U2OS PGC1a acetylation, AlphaScreen anti-acetyl-lysine; with virally co-expressed GCN5 acetyltransferase; inhibition, % at 15.6 µM; 0.17% of 350,000 active;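 active = every replicate shows inhibition of at least 40%; inconclusive = mean inhibition at least 40% but some replicate below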
Env fusion inh: blocks HIV Env-driven cell-cell fusion; AID 651610; HeLa-JRFL Env/CEM21 cell fusion, luciferase; 1.1% of 360,000 active; inhibition, % at 12.3 µM;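 active = mean replicate inhibition score of at least 50 and every replicate individually at or above 50; inconclusive = only one of the two criteria met; inactive = mean below 50 and not all replicates reaching 50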
EWS-Fli inh: inhibitors of EWS/Fli oncoprotein transcriptional activity | 0.67% of 350,000 active | A673 NR0B1-luciferase reporter, viability-normalised | inhibition, % at 12.6 µM;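 active = mean inhibition of at least 50% after viability correction, with every replicate also passing that limit; inconclusive = mean reaches 50% but only one of two replicates passes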;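 also: firefly luciferase signal divided by Alamar Blue viability fluorescence both relative to DMSO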
FN deposition inh: fibronectin deposition inhibition | AH1F fibroblasts, Alexa488-fibronectin deposition fluorescence, overnight | inhibition, % at 12.6 µM | 0.086% of 350,000 active | AID 743247;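 active = mean inhibition across replicates of 30% or more, regardless of how many single replicates reach that level; inconclusive = mean under 30% yet at least half of replicates reach 30%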
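Measured by – fluorescence 485/525 nm · System – AH1F fibroblast monolayer, labelled fibronectin deposition · Amount – 10000 cells per well · Buffer or medium – serum-reduced DMEM (2% serum) · Doses – single dose, pinned · Also added – fluorescent fibronectin at 24 nM final · Schedule – 1 h cell attachment, overnight exposure to compound and label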
Of the large screens only hits and unclear results are named; the others gave an inactive call; ! = a repeat was not active; [ ] = dose if it differs, or a comment. Sampled rows, rich in hits. Any-hit rate of the full collection: about 2.3%.

C[C@@H]1CN([C@H](C)CO)C(=O)c2cc(NC(=O)c3ccccc3)ccc2O[C@@H](C)CCCCO[C@H]1CN(C)Cc1ccc(C(F)(F)F)cc1	PAX8 reporter 99, Env fusion inh 69[16.7 µM] (no result: FN deposition inh)
Cc1ccc(S(=O)(=O)Nc2ccc3c(c2)CC(=O)N([C@H](C)CO)C[C@@H](C)[C@@H](CN(C)Cc2ccc(C(=O)Nc4ccccc4N)cc2)O3)cc1	none (no result: FN deposition inh)
CCCC#Cc1ccc([C@H]2[C@@H](CO)N(C(=O)C3CCCCC3)[C@H]2C#N)cc1	PAX8 reporter 84
Cc1ccc(NC(=O)C2CCCN(S(=O)(=O)c3cccc4nonc34)C2)cc1 (stereo unspecified)	none
c1ccc(Cc2cnc(N3CCN(Cc4csc5ccccc45)CC3)nc2)cc1	Env fusion inh 77 (no result: PGC1a acetyl inh)
Cc1nc2cc3ccccc3cc2n1C	none (no result: F508del corr, PGC1a acetyl inh, Env fusion inh, EWS-Fli inh)
CO[C@H]1CN(C)C(=O)c2ccc(NC(C)=O)cc2OC[C@H](C)N(C(=O)c2cccnc2)C[C@@H]1C	none (no result: Env fusion inh)
Cc1ccc(S(=O)(=O)Nc2ccc3c(c2)C(=O)N([C@H](C)CO)C[C@H](C)[C@@H](CN(C)Cc2ccc(C(F)(F)F)cc2)OCCCC[C@@H](C)O3)cc1	none
Cc1ccc(S(=O)(=O)Nc2cccc3c2O[C@H](CN(C)Cc2ccc(Oc4ccccc4)cc2)[C@H](C)CN([C@H](C)CO)C3=O)cc1	none (no result: FN deposition inh)
CCOC(=O)[C@]12CCCC=C1N(Cc1cccc3ccccc13)C(=O)[C@H](CC(=O)NCc1ccc(OC)c(OC)c1)C2	Env fusion inh 56 (no result: PGC1a acetyl inh)
CN(Cc1c(F)cccc1Cl)C(=O)c1ccc(NC(=O)CC2SC(N3CCCCC3)=NC2=O)cc1 (stereo unspecified)	F508del corr 11 (no result: PGC1a acetyl inh, Env fusion inh)
O=C(/C=C/c1cccc(Cl)c1)c1ccc([N+](=O)[O-])o1	PAX8 reporter 102.9, Env fusion inh inconclusive, EWS-Fli inh 76.7, FN deposition inh 59.1 (no result: PGC1a acetyl inh)
Cc1noc(C)c1COc1ccccc1C(=O)N1CCN(c2cccc(C(F)(F)F)c2)CC1	EWS-Fli inh 64 (no result: Env fusion inh)
COc1cccc(NC(=O)c2nc(S(C)(=O)=O)ncc2Cl)c1	EWS-Fli inh 59 (no result: PGC1a acetyl inh)
O=C(NC[C@H]1CC[C@H]2[C@H](CN2C(=O)CN2CCOCC2)O1)NC1CCCCC1	none (no result: PAX8 reporter, PGC1a acetyl inh, Env fusion inh, FN deposition inh)
C[C@@H]1CN([C@H](C)CO)S(=O)(=O)c2ccc(C#Cc3ccc(F)cc3)cc2O[C@@H]1CN(C)C(=O)CN(C)C	none (no result: PAX8 reporter)
C[C@H]1CN([C@@H](C)CO)S(=O)(=O)c2ccc(/C=C/c3ccccc3)cc2O[C@H]1CN(C)C(=O)NC1CCCCC1	PAX8 reporter 70.2!
Cc1ccc(N/C(N)=N/c2nc(CSc3nnc(C)s3)cc(=O)[nH]2)c(C)c1	EWS-Fli inh 69 (no result: FN deposition inh)
O=C(Cc1ccc(NC(=O)C2CCN(C(=O)C3CCCCC3)CC2)cc1)Nc1ccc(C(=O)N2CCOCC2)cc1	PAX8 reporter 67.6
CCOc1ccc(C(C)=O)cc1COC(=O)c1ccccc1C(=O)N(C)Cc1ccccc1	Env fusion inh 98
CC1=CC(C)(C)N(C(=O)CCl)c2cc(C)ccc21	EWS-Fli inh 68
O=C(CCN1CCCCC1)N[C@@H]1CC[C@@H](CCn2cc(-c3ccccc3)nn2)O[C@H]1CO	none (no result: FN deposition inh)
CN1c2ccc(-c3ccccc3F)cc2[C@H]2[C@H](CCN2S(=O)(=O)c2ccc(F)cc2)[C@@H]1CO	none (no result: Env fusion inh)
COc1ccc(-c2csc(N(CCCN(C)C)C(=O)c3ccccc3F)n2)cc1	PAX8 reporter 63
COCC#Cc1ccc2c(c1)O[C@@H](CN(C)C(=O)C1CC1)[C@H](C)CN([C@@H](C)CO)S2(=O)=O	none (no result: PAX8 reporter)
C[C@@H]1CN([C@@H](C)CO)C(=O)c2cc(C#Cc3ccccc3F)cnc2O[C@@H]1CN(C)C(=O)C1CCC1	none (no result: FN deposition inh)
CNc1nc(NCc2ccccc2)c2ccccc2n1	none
Cc1ccc2ccc(C(Nc3ccccc3)c3ccccc3)c(O)c2n1 (stereo unspecified)	PAX8 reporter 70 (no result: PGC1a acetyl inh)
CC(=O)Nc1cccc2c1O[C@H](CN(C)C(=O)OC(C)(C)C)[C@H](C)CN(C)C2=O	none (no result: PAX8 reporter, F508del corr, PGC1a acetyl inh, Env fusion inh, EWS-Fli inh)
CCCn1cc(SCC(=O)NCc2ccc3c(c2)OCO3)c2ccccc21	none
CS(=O)(=O)c1ccc(S(=O)CC(=O)OCc2ccccc2)c([N+](=O)[O-])c1 (stereo unspecified)	PAX8 reporter 107, EWS-Fli inh 64 (no result: PGC1a acetyl inh)
Cc1noc(C)c1C(=O)N(C)C[C@@H]1OCc2ccccc2-c2ccccc2C(=O)N([C@H](C)CO)C[C@H]1C	none
O=C(CCl)N1CCN(S(=O)(=O)c2ccc3ccccc3c2)CC1	EWS-Fli inh 60
CNC[C@@H]1OCCCC[C@H](C)Oc2ccc(NC(=O)Nc3ccccc3)cc2C(=O)N([C@@H](C)CO)C[C@@H]1C	none (no result: FN deposition inh)
CCNC(=O)C[C@H]1CC[C@@H]2[C@@H](COc3ccc(NC(=O)Cc4cccs4)cc3C(=O)N2C)O1	Env fusion inh 65[16.7 µM]
C[C@@H]1CCCCO[C@H](CN(C)C(=O)Cc2ccccc2)[C@@H](C)CN([C@@H](C)CO)C(=O)c2cc(NC(=O)Nc3ccc(C(F)(F)F)cc3)ccc2O1	PAX8 reporter 79, Env fusion inh 62[16.7 µM] (no result: PGC1a acetyl inh, FN deposition inh)
C[C@@H]1CN([C@@H](C)CO)C(=O)c2cc(NC(=O)c3ccccc3)ccc2O[C@@H](C)CCCCO[C@@H]1CN(C)Cc1ccncc1	none (no result: FN deposition inh)
COc1ccc(CC(=O)NC(c2ccccc2)c2ccc(C)cc2)c(OC)c1 (stereo unspecified)	F508del corr 8.0 (no result: PGC1a acetyl inh)
CC(=O)N(C)C[C@@H]1Oc2ccc(N(C)C)cc2C(=O)N(C)C[C@@H]1C	none (no result: PAX8 reporter, F508del corr, PGC1a acetyl inh, Env fusion inh, EWS-Fli inh)
C[C@H](CO)N1C[C@H](C)[C@H](CN(C)Cc2ccc(-c3ccccc3)cc2)Oc2ccc(NC(=O)NC3CCCCC3)cc2CC1=O	none (no result: FN deposition inh)
C#CCN(C[C@H]1[C@H](OC(=O)Nc2cccs2)[C@H](OC(=O)Nc2cccs2)CN(C(=O)OC(C)C)N1C(=O)OC(C)C)S(=O)(=O)c1ccc(C)cc1	PAX8 reporter inconclusive, Env fusion inh 117 (no result: PGC1a acetyl inh, FN deposition inh)
O=C(c1ccc2c(c1)OCO2)N1CC2(C1)[C@@H](c1ccccc1)[C@@H](CO)N2C(=O)C1CCCC1	none (no result: PAX8 reporter, PGC1a acetyl inh, Env fusion inh)
CCN(CC)c1ccc(NC(=O)CCCCC(=O)Nc2ccc(N(CC)CC)cc2)cc1	Env fusion inh 61, EWS-Fli inh inconclusive (no result: PGC1a acetyl inh)
O=C(O)c1ccccc1NC(c1ccccc1)c1ccc2cccnc2c1O (stereo unspecified)	PAX8 reporter 71 (no result: Env fusion inh)
O=C(c1ccc(C(F)(F)F)cc1)N(CCCn1ccnc1)C(c1ccccn1)c1nc2ccccc2[nH]1 (stereo unspecified)	Env fusion inh 65
CC[N+](C)(C)CCN(Cc1ccc(Cl)cc1)c1ccccn1	none (no result: F508del corr, EWS-Fli inh)
CN(C)c1cc[n+](CC[n+]2ccc(N(C)C)cc2)cc1	none
O=C(Nc1cccc(F)c1)N1CCCCN2[C@H](CO)[C@@H](c3ccc(C#CC4CC4)cc3)[C@H]2C1	none (no result: Env fusion inh, FN deposition inh)
S=c1nc(C2COc3ccccc3O2)[nH][nH]1 (stereo unspecified)	none
Cc1sc2nc(CSCC(=O)Nc3ccc(C(F)(F)F)cc3)[nH]c(=O)c2c1C	Env fusion inh 78 (no result: PGC1a acetyl inh)
C[C@@H]1CN([C@@H](C)CO)C(=O)c2cc(C#CC3CC3)cnc2O[C@H]1CN(C)Cc1ccccc1C(=O)O	none (no result: PAX8 reporter, FN deposition inh)
COc1ccccc1C(=O)NC(=S)/C=C1/N(C)c2ccccc2C1(C)C	F508del corr 10.0 (no result: PGC1a acetyl inh, Env fusion inh)
